According to article PMC7680358 (European journal of medicinal chemistry, 2020):
≈ marks a conversion by molar mass, not a printed value.

Tests used:
[1] = test system: B. subtilis strain BS1048 (RpoC-GFP); test: Confocal fluorescence microscopy of GFP-tagged RNAP; type: cell-based; details: 8e added at ½ MIC, 15 min
In short: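 BS1048 (RpoC-GFP) was plated on LB agar. […] 2.5 μL of culture was mounted on a fresh 1.2% agarose pad under a coverslip. Imaging used a confocal microscope with a 63×/1.3 oil objective and a mercury metal halide lamp.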

[2] = test system: S. saprophyticus ATCC 15305; test: MIC by broth microdilution; type: cell-based; details: Staphylococcus saprophyticus, ATCC15305, read-out: MIC SSAP
In short: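 Broth microdilution per CLSI in cation-adjusted Mueller-Hinton broth (Staphylococcus spp.). Two-fold serial dilutions ran from 256 to 0.5 μg/mL, with an inoculum of ~5 × 10^5 CFU/mL. Plates were read after 20 h at 37 °C. MIC = lowest concentration with no observable growth.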

S. aureus ATCC 29213 = test: Cell content quantification; type: cell-based, Staphylococcus aureus; details: ¼ and ⅛ MIC, versus untreated control
In short: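 S. aureus ATCC 29213 master culture was started at OD600 0.1 with shaking at 175 rpm, 37 °C. At OD600 0.2 (early log) it was split and dosed at ¼ and ⅛ MIC, with a drug-free control. Cells were harvested when the control reached OD600 0.6; other samples were taken at volumes adjusted to an OD600 equivalent of 0.6. 3 mL was pelleted at 5000 × g, 5 min, 4 °C, and DNA/RNA/protein co-extracted with a kit. DNA and RNA were read by fluorometric broad-range assays, protein by BCA. Triplicate.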

SMILES	Localization of GFP-tagged RNAP fluorescence [1]	MIC [2] [µg/mL]	Total RNA levels (S. aureus ATCC 29213)	Total levels of DNA (S. aureus ATCC 29213)	Total levels of protein (S. aureus ATCC 29213)
O=C(O)c1ccc(C(F)(F)F)cc1C(=O)c1ccc(Sc2ccc(Cl)c(Cl)c2)c([N+](=O)[O-])c1 [8e, 2-(4-((3,4-Dichlorophenyl)thio)-3-nitrobenzoyl)-4-(trifluoromethyl)benzoic acid]	delocalized from the nucleoid	0.5 to 1 (≈ 0.968 to 1.94 µM)	reducing the total levels of staphylococcal RNA in a dose-dependent manner	largely unaffected	reduced the total levels of protein
CO[C@H]1/C=C/O[C@@]2(C)Oc3c(C)c(O)c4c(O)c(c(/C=N/N5CCN(C)CC5)c(O)c4c3C2=O)NC(=O)/C(C)=C\C=C\[C@H](C)[C@H](O)[C@@H](C)[C@@H](O)[C@@H](C)[C@H](OC(C)=O)[C@@H]1C [rifampicin, reference compound]	–	–	significantly reduced	largely unaffected	–
